Published values collected from several papers.
Each line is one published result; the experiments were not run side by side.
Mode: inhibitor
MET: Hepatocyte growth factor receptor (MET, Homo sapiens, UniProt P08581)
MET M1250T: Hepatocyte growth factor receptor (MET, Homo sapiens, UniProt P08581, M1250T)

CSc1nc(C)c(-c2ccnc(Nc3ccc(N4CCOCC4)cc3)c2)[nH]1  inhibition (MET; cell-free assay; 10 µM): 28.2%
C=CC(=O)Nc1cc(Nc2nccc(Nc3cc(Cl)c(F)cc3C(C)(C)O)n2)c(OC)cc1N1CC[C@@H](N(C)C)C1  inhibition (MET; enzyme activity; 1 µM): 30%
COc1cc2ncnc(Nc3ccc(Oc4ccccc4)c(C)c3C)c2cc1OC  inhibition (MET M1250T; enzyme activity; 1 µM): -2%
CC/C(=N\NC(=O)NCc1cccc(O)c1)c1ccc(O)c(C)c1O  inhibition (MET M1250T; enzyme activity; 0.1 µM): -0.2%
COc1cc2ncnc(Nc3ccc(Oc4ccccc4)cc3C)c2cc1OC  inhibition (MET M1250T; enzyme activity; 1 µM): -1%
O=C(CSc1nc2nccnc2c(=O)n1CCc1ccccc1)Nc1nccs1  inhibition (MET; enzyme activity; 10 µM): -2%
CNC(=O)c1cc(Oc2ccc(NC(=O)Nc3ccc(Cl)c(C(F)(F)F)c3)cc2)ccn1  inhibition (MET; enzyme activity; 0.3 µM): -22%
CCCS(=O)(=O)Nc1ccc(F)c(C(=O)c2c[nH]c3ncc(-c4ccc(Cl)cc4)cc23)c1F  inhibition (MET; enzyme activity; 1 µM): < 20%
CNC(=O)c1cc2c(Oc3ccc(NC(=O)C4(C(=O)Nc5ccc(F)cc5)CC4)cc3)ccnc2cc1OC  inhibition (Hepatocyte growth factor receptor (MET, Homo sapiens, UniProt P08581, Y1230C); enzyme activity, radiometric; 1 µM): 100%
CN(C)C1CCN(CC#Cc2nn(C3CCCC3)c3nc(NCc4ccccc4)ncc23)C1 (centres unmarked)  inhibition (MET; enzyme activity, FRET; 0.1 µM): 6%
CNc1cc(Oc2cc(C(=O)Nc3cc(N4CCN(C)CC4)cc(C(F)(F)F)c3)ccc2C)ncn1  inhibition (MET; target engagement in cells, chemoproteomics; Huh-7; 1 µM): -18.4%
